# What was measured:
# Assay type in all cases: functional
# [1] = test system: Staphylococcus aureus; assay: Antibacterial activity against Staphylococcus aureus after 18 to 22 hrs by broth microdilution method
# In short: (§1)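 Broth microdilution per NCCLS in Mueller-Hinton II broth; isolates subcultured for purity. Compounds dissolved in DMSO, serial dilutions 256 to 0.5 µg/mL; inoculum 10^5/mL. Controls: organism without compound, medium only. Incubation 18 to 22 h at 35 °C. MIC is the lowest concentration giving complete growth inhibition, read by unaided eye.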
# [2] = test system: Staphylococcus warneri; assay: Antibacterial activity against Staphylococcus warneri after 18 to 22 hrs by broth microdilution method; in short: as §1
# [3] = test system: Enterococcus faecalis; assay: Antibacterial activity against […] faecalis after 18 to 22 hrs by broth microdilution method; in short: as §1
# [4] = test system: Staphylococcus haemolyticus; assay: Antibacterial activity against Staphylococcus haemolyticus after 18 to 22 hrs by broth microdilution method; in short: as §1
# [5] = test system: Escherichia coli; assay: Antibacterial activity against Escherichia coli at after 18 to 22 hrs by broth microdilution method; in short: as §1
# [6] = test system: Proteus mirabilis; assay: Antibacterial activity against Proteus mirabilis after 18 to 22 hrs by broth microdilution method; in short: as §1
# [7] = test system: Enterobacter sp.; assay: Antibacterial activity against Enterobacter sp. after 18 to 22 hrs by broth microdilution method; in short: as §1
# [8] = test system: Klebsiella oxytoca; assay: Antibacterial activity against Klebsiella oxytoca after 18 to 22 hrs by broth microdilution method; in short: as §1
# [9] = test system: Candida albicans; assay: Antifungal activity against Candida albicans clinical isolate after 24 hrs by sabouraud dextrose broth based microdilution method
# In short: (§2)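 Clinical isolates identified by conventional methods and subcultured for purity. Broth microdilution per NCCLS in Sabouraud dextrose broth; compounds dissolved in DMSO and serially diluted; inoculum 10^3/mL. Controls: fungi without compound, medium only. Incubated 24 h at 37 °C. MIC is the lowest concentration with complete growth inhibition by unaided eye. Values are geometric means over isolates per species.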
# [10] = test system: Nakaseomyces glabratus; assay: Antifungal activity against Candida glabrata clinical isolate after 24 hrs by sabouraud dextrose broth based microdilution method; in short: as §2
# [11] = test system: Candida tropicalis; assay: Antifungal activity against Candida tropicalis clinical isolate after 24 hrs by sabouraud dextrose broth based microdilution method; in short: as §2
# [12] = test system: Pichia kudriavzevii; assay: Antifungal activity against Candida krusei clinical isolate after 24 hrs by sabouraud dextrose broth based microdilution method; in short: as §2
# [13] = test system: Candida parapsilosis; assay: Antifungal activity against Candida parapsilosis clinical isolate after 24 hrs by sabouraud dextrose broth based microdilution method; conditions: Lodderomyces parapsilosis; in short: as §2
# [14] = test system: [Candida] sake; assay: Antifungal activity against Candida sake clinical isolate after 24 hrs by sabouraud dextrose broth based microdilution method; conditions: Fermentozyma sake; in short: as §2
SMILES,MIC [1],MIC [2],MIC [3],MIC [4],MIC [5],MIC [6],MIC [7],MIC [8],MIC [9],MIC [10],MIC [11],MIC [12],MIC [13],MIC [14]
CC1CCC(=N/N=C2\SCC(=O)N2Cc2cccc3ccccc23)CC1 (stereo not given),> 256 µg/mL,> 256 µg/mL,> 256 µg/mL,> 256 µg/mL,> 256 µg/mL,> 256 µg/mL,> 256 µg/mL,> 256 µg/mL,2 µg/mL,16 µg/mL,128 µg/mL,8 µg/mL,8 µg/mL,4 µg/mL
CCCCCC/C(C)=N/N=C1\SCC(=O)N1CN1C(=O)c2ccccc2C1=O,> 256 µg/mL,> 256 µg/mL,> 256 µg/mL,> 256 µg/mL,> 256 µg/mL,> 256 µg/mL,> 256 µg/mL,> 256 µg/mL,2 µg/mL,16 µg/mL,16 µg/mL,8 µg/mL,16 µg/mL,16 µg/mL
O=C1CS/C(=N\N=C\c2ccco2)N1Cc1ccc([N+](=O)[O-])cc1,> 256 µg/mL,> 256 µg/mL,> 256 µg/mL,> 256 µg/mL,> 256 µg/mL,> 256 µg/mL,> 256 µg/mL,> 256 µg/mL,4 µg/mL,8 µg/mL,2 µg/mL,16 µg/mL,16 µg/mL,2 µg/mL
O=C1CS/C(=N\N=C2CCCC2)N1Cc1cccc2ccccc12,> 256 µg/mL,> 256 µg/mL,> 256 µg/mL,> 256 µg/mL,> 256 µg/mL,> 256 µg/mL,> 256 µg/mL,> 256 µg/mL,2 µg/mL,16 µg/mL,8 µg/mL,16 µg/mL,128 µg/mL,256 µg/mL
C/C(=N\N=C1/SCC(=O)N1Cc1ccc([N+](=O)[O-])cc1)c1ccco1,> 256 µg/mL,> 256 µg/mL,> 256 µg/mL,> 256 µg/mL,> 256 µg/mL,> 256 µg/mL,> 256 µg/mL,> 256 µg/mL,32 µg/mL,32 µg/mL,16 µg/mL,4 µg/mL,8 µg/mL,8 µg/mL
O=C1CS/C(=N\N=C2CCCCC2)N1Cc1ccc([N+](=O)[O-])cc1,> 256 µg/mL,> 256 µg/mL,> 256 µg/mL,> 256 µg/mL,> 256 µg/mL,> 256 µg/mL,> 256 µg/mL,> 256 µg/mL,8 µg/mL,32 µg/mL,8 µg/mL,16 µg/mL,8 µg/mL,16 µg/mL
CC1CCC(=N/N=C2\SCC(=O)N2CN2C(=O)c3ccccc3C2=O)CC1 (stereo not given),> 256 µg/mL,> 256 µg/mL,> 256 µg/mL,> 256 µg/mL,> 256 µg/mL,> 256 µg/mL,> 256 µg/mL,> 256 µg/mL,2 µg/mL,32 µg/mL,8 µg/mL,8 µg/mL,8 µg/mL,4 µg/mL
O=C1CS/C(=N\N=C\c2cccc3ccccc23)N1Cc1ccc([N+](=O)[O-])cc1,> 256 µg/mL,> 256 µg/mL,> 256 µg/mL,> 256 µg/mL,> 256 µg/mL,> 256 µg/mL,> 256 µg/mL,> 256 µg/mL,256 µg/mL,64 µg/mL,16 µg/mL,8 µg/mL,8 µg/mL,8 µg/mL
CCC/C(C)=N/N=C1\SCC(=O)N1Cc1ccc([N+](=O)[O-])cc1,> 256 µg/mL,> 256 µg/mL,> 256 µg/mL,> 256 µg/mL,> 256 µg/mL,> 256 µg/mL,> 256 µg/mL,> 256 µg/mL,2 µg/mL,2 µg/mL,64 µg/mL,16 µg/mL,16 µg/mL,8 µg/mL
C=CCC/C(C)=N/N=C1\SCC(=O)N1Cc1cccc2ccccc12,> 256 µg/mL,> 256 µg/mL,> 256 µg/mL,> 256 µg/mL,> 256 µg/mL,> 256 µg/mL,> 256 µg/mL,> 256 µg/mL,2 µg/mL,2 µg/mL,8 µg/mL,2 µg/mL,2 µg/mL,2 µg/mL
CCC(CC)=N/N=C1\SCC(=O)N1Cc1ccc([N+](=O)[O-])cc1,> 256 µg/mL,> 256 µg/mL,> 256 µg/mL,> 256 µg/mL,> 256 µg/mL,> 256 µg/mL,> 256 µg/mL,> 256 µg/mL,2 µg/mL,8 µg/mL,8 µg/mL,32 µg/mL,128 µg/mL,2 µg/mL
C/C(=N\N=C1/SCC(=O)N1Cc1ccc([N+](=O)[O-])cc1)c1ccccc1,> 256 µg/mL,> 256 µg/mL,> 256 µg/mL,> 256 µg/mL,> 256 µg/mL,> 256 µg/mL,> 256 µg/mL,> 256 µg/mL,4 µg/mL,32 µg/mL,2 µg/mL,8 µg/mL,4 µg/mL,2 µg/mL
CCCCC/C(C)=N/N=C1\SCC(=O)N1Cc1cccc2ccccc12,> 256 µg/mL,> 256 µg/mL,> 256 µg/mL,> 256 µg/mL,> 256 µg/mL,> 256 µg/mL,> 256 µg/mL,> 256 µg/mL,4 µg/mL,8 µg/mL,64 µg/mL,2 µg/mL,2 µg/mL,2 µg/mL
CCC(CC)=N/N=C1\SCC(=O)N1Cc1cccc2ccccc12,> 256 µg/mL,> 256 µg/mL,> 256 µg/mL,> 256 µg/mL,> 256 µg/mL,> 256 µg/mL,> 256 µg/mL,> 256 µg/mL,2 µg/mL,16 µg/mL,2 µg/mL,16 µg/mL,16 µg/mL,2 µg/mL
CCCCCC/C(C)=N/N=C1\SCC(=O)N1Cc1cccc2ccccc12,> 256 µg/mL,> 256 µg/mL,> 256 µg/mL,> 256 µg/mL,> 256 µg/mL,> 256 µg/mL,> 256 µg/mL,> 256 µg/mL,2 µg/mL,2 µg/mL,8 µg/mL,8 µg/mL,16 µg/mL,16 µg/mL

# From ChEMBL document CHEMBL3739379, “Anti-Candida activity and cytotoxicity of a large library of new N-substituted-1,3-thiazolidin-4-one derivatives” (Eur J Med Chem, 2016)
